Measurements: ChEMBL document CHEMBL1140975, “Synthesis and antimalarial activity of carbamate and amide derivatives of 4-anilinoquinoline” (Eur J Med Chem, 2008)
pIC50: −log10 of the molar value. The source made the active and inactive calls. No cut-off for these calls is given here.

Columns and labels:
[1] = Cytotoxicity against human MRC5 cells after 7 days by MTT assay; assay type: cell-based
Method in brief: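 MRC-5 human embryonic lung cells were seeded at 5000 per well and washed after 24 h. Two-fold drug dilutions were added in RPMI + 5% FCS, with final DMSO below 0.5%. Plates were held at 37 °C in 5% CO₂ for 7 days. MTT absorbance at 540 nm was compared with untreated controls. CC₅₀ is the concentration causing 50% cytotoxicity.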

Plasmodium berghei [2] = experiment: Antimalarial activity as increased MST in Plasmodium berghei ANKA 65 infected Swiss CD1 mice (Mus musculus) at 40 mg/kg peroral dose day 1 followed by intraperitoneal dose for 4 days; assay type: functional
Method in brief: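 Female Swiss CD-1 mice, four weeks old, 20-25 g, three per group. Infected ip with about 10^7 P. berghei ANKA 65 parasitized erythrocytes from a donor mouse. Dosed orally at 40 mg/kg in 100% DMSO at infection, then ip for the following 4 days. Controls were infected DMSO-dosed mice. Excess MST is the percent prolongation of mean survival time over controls.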

Plasmodium berghei [3] = experiment: Antimalarial activity as reduced parasitaemia in Plasmodium berghei ANKA 65 infected Swiss CD1 mice (Mus musculus) at 40 mg/kg/day peroral dose then intraperitoneal for 4 days; assay type: functional; set-up: scale not given: the % may be the effect or the level left; conditions: route oral
Method in brief: (§1)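 Female Swiss CD-1 mice (4 weeks old, 20–25 g), three per group, infected intraperitoneally with about 10⁷ P. berghei ANKA 65-parasitized erythrocytes from an infected donor. The first dose was given orally in 100% DMSO at infection, then intraperitoneally on the following 4 days. Infected DMSO-dosed mice served as controls. Read-outs were parasitaemia reduction at day 4 and excess MST, the % prolongation of mean survival time versus controls.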

[4] = Selectivity index, ratio of IC50 for human MRC5 cells to IC50 for chloroquine-resistant Plasmodium falciparum FcB1R/Colombia; assay type: toxicity, cell-based; conditions: read-out: Ratio CC50/IC50
Method in brief: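 SI is CC50 on MRC-5 over IC50 against FcB1R. MRC-5 cells were seeded at 5000 per well and treated after 24 h with two-fold dilutions in RPMI + 5% FCS (DMSO <0.5%). Incubation was 7 days at 37 °C, 5% CO2. Read-out was MTT, as % reduction of absorbance at 540 nm versus untreated cultures. CC50 is the concentration giving 50% cytotoxicity.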

Mus musculus = organism: Mus musculus; experiment: Toxicity in Plasmodium berghei ANKA 65 infected Swiss CD1 mice (Mus musculus); assay type: organism-based; conditions: in vivo
Plasmodium falciparum [5] = experiment: Antimalarial activity after 24 hrs against chloroquine-resistant Plasmodium falciparum FcB1R/Colombia by [3H]hypoxanthine uptake; assay type: functional, organism-based
Method in brief: (§2)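 Asynchronous P. falciparum cultures on human erythrocytes (1% parasitaemia, 1% final haematocrit) exposed to serial dilutions of drug for 24 h at 37 °C, then [3H]hypoxanthine added for another 24 h. Cells freeze-thawed, harvested onto glass-fibre filters and scintillation counted. Incorporation compared with drug-free control on the same plate. IC50 taken from concentration-response curve, mean ± SD of independent experiments. DMSO ≤0.1%.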

Plasmodium falciparum [6] = experiment: Antimalarial activity after 24 hrs against chloroquine-resistant Plasmodium falciparum K1/Thailand by [3H]hypoxanthine uptake; assay type: functional, organism-based; method in brief: as §2
Plasmodium falciparum [7] = experiment: Antimalarial activity against chloroquine-sensitive Plasmodium falciparum THAI/Thailand as [3H]hypoxanthine uptake after 24 hrs by semi-automated micro dilution; assay type: functional, organism-based; method in brief: as §2
Plasmodium berghei [8] = experiment: Antimalarial activity as increased mean survival time in Plasmodium berghei ANKA 65 infected Swiss CD1 mice (Mus musculus) at 10 mg/kg peroral dose day 1 with intraperitoneal dose over 4 days; assay type: functional, organism-based; set-up: dose 10 mg/kg; method in brief: as §1
Plasmodium berghei [9] = experiment: Antimalarial activity as reduced parasitaemia in Plasmodium berghei ANKA 65 infected Swiss CD1 mice (Mus musculus) at 10 mg/kg/day peroral dose then intraperitoneal dose for 4 days; assay type: functional; set-up: scale not given: the % may be the effect or the level left; conditions: route oral; method in brief: as §1

Row | SMILES | CC50 at 168 h [1] [nM] | selectivity ratio [4] | pIC50 (Plasmodium falciparum [5]) | other results
1 | CN1CCN(C(=O)c2cc(NC(=O)CN3CCCCC3)cc(Nc3ccnc4cc(Cl)ccc34)c2)CC1 | 16000 | 833 | 7.72 | Activity (Plasmodium berghei [2]; route oral): 150%; Activity (Plasmodium berghei [3]): 99.96%; Activity (Mus musculus): Non-toxic; pIC50 (Plasmodium falciparum [6]): 7.29; pIC50 (Plasmodium falciparum [7]): 7.42
2 | CN(C)CCNC(=O)OCc1cc(NC(=O)CN2CCCCC2)cc(Nc2ccnc3cc(Cl)ccc23)c1 | 3100 | 304 | 7.99 | –
3 | O=C(CN1CCCCC1)Nc1cc(Nc2ccnc3cc(Cl)ccc23)cc(C(=O)N2CCCCC2)c1 | > 32000 | > 112 | 6.54 | –
4 | CN(C)CCN(C)C(=O)c1cc(NC(=O)CN2CCCCC2)cc(Nc2ccnc3cc(Cl)ccc23)c1 | 16000 | 851 | 7.73 | –
5 | O=C(CN1CCCCC1)Nc1cc(COC(=O)NCc2ccccc2)cc(Nc2ccnc3cc(Cl)ccc23)c1 | > 12500 | > 347 | 7.44 | –
6 | O=C(CN1CCCCC1)Nc1cc(CNCCN2CCCCC2)cc(Nc2ccnc3cc(Cl)ccc23)c1 | – | 648 | 8.18 | –
7 | CN(C)CCNCc1cc(NC(=O)CN2CCCCC2)cc(Nc2ccnc3cc(Cl)ccc23)c1 | – | 1150 | – | –
8 | O=C(CN1CCCCC1)Nc1cc(COC(=O)CCN2CCCCC2)cc(Nc2ccnc3cc(Cl)ccc23)c1 | – | 158 | – | –
9 | O=C(CN1CCCCC1)Nc1cc(Nc2ccnc3cc(Cl)ccc23)cc(C(=O)O)c1 | > 32000 | – | < 6.00 | –
10 | O=C(CN1CCCCC1)Nc1cc(Nc2ccnc3cc(Cl)ccc23)cc(C(=O)N2CCN(c3ccccc3)CC2)c1 | 16000 | 106 | 6.82 | –
11 | O=C(CN1CCCCC1)Nc1cc(Nc2ccnc3cc(Cl)ccc23)cc(C(=O)NCCN2CCCC2)c1 | 17000 | 1024 | 7.78 | –
12 | CCN(CC)CCCNC(=O)OCc1cc(NC(=O)CN2CCCCC2)cc(Nc2ccnc3cc(Cl)ccc23)c1 | 6300 | 434 | 7.84 | –
13 | O=C(CN1CCCCC1)Nc1cc(Nc2ccnc3cc(Cl)ccc23)cc(C(=O)N2CCOCC2)c1 | > 32000 | > 298 | 6.97 | –
14 | CN(C)CCCNCc1cc(NC(=O)CN2CCCCC2)cc(Nc2ccnc3cc(Cl)ccc23)c1 | – | 174 | – | –
15 | CN1CCN(CCCNC(=O)OCc2cc(NC(=O)CN3CCCCC3)cc(Nc3ccnc4cc(Cl)ccc34)c2)CC1 | 6300 | – | – | –
16 | O=C(CN1CCCCC1)Nc1cc(COC(=O)NCCN2CCOCC2)cc(Nc2ccnc3cc(Cl)ccc23)c1 | > 12500 | > 259 | 7.32 | pIC50 (Plasmodium falciparum [6]): 7.71; pIC50 (Plasmodium falciparum [7]): 7.41

Row | SMILES | CC50 at 168 h [1] [nM] | selectivity ratio [4] | pIC50 (Plasmodium falciparum [5]) | other results
17 | O=C(CN1CCCCC1)Nc1cc(Nc2ccnc3cc(Cl)ccc23)cc(C(=O)N2CCN(Cc3ccccc3)CC2)c1 | 15000 | 296 | 7.30 | –
18 | O=C(CN1CCCCC1)Nc1cc(Nc2ccnc3cc(Cl)ccc23)cc(C(=O)NCCN2CCOCC2)c1 | > 32000 | > 546 | 7.23 | –
19 | CCN(CC)CCCCC(=O)OCc1cc(NC(=O)CN2CCCCC2)cc(Nc2ccnc3cc(Cl)ccc23)c1 | – | 89 | – | –
20 | O=C(CN1CCCCC1)Nc1cc(CNCCN2CCCC2)cc(Nc2ccnc3cc(Cl)ccc23)c1 | – | 182 | – | –
21 | O=C(CN1CCCCC1)Nc1cc(COC(=O)NCCN2CCCCC2)cc(Nc2ccnc3cc(Cl)ccc23)c1 | 12500 | 1120 | 7.95 | Activity (Plasmodium berghei [2]; route oral): 50%; Activity (Plasmodium berghei [3]): 100%; Activity (Mus musculus): Non-toxic; pIC50 (Plasmodium falciparum [6]): 8.01; pIC50 (Plasmodium falciparum [7]): 7.71
22 | CCN(CC)Cc1cc(Nc2ccnc3cc(Cl)ccc23)ccc1O.Cl | 12000 | 2500 | 8.32 | Activity (Plasmodium berghei [8]): Active; Activity (Plasmodium berghei [9]): 100%; Activity (Mus musculus): Non-toxic; pIC50 (Plasmodium falciparum [6]): 8.03; pIC50 (Plasmodium falciparum [7]): 8.34
23 | CCN(CC)CCCC(C)Nc1ccnc2cc(Cl)ccc12 (stereo unspecified) [CHLOROQUINE] | 50000 | – | – | Activity (Plasmodium berghei [8]): Active; Activity (Plasmodium berghei [9]): 100%; Activity (Mus musculus): Non-toxic
24 | O=C(CN1CCCCC1)Nc1cc(COC(=O)CN2CCCCC2)cc(Nc2ccnc3cc(Cl)ccc23)c1 | – | 231 | – | –
25 | O=C(CN1CCCCC1)Nc1cc(CO)cc(Nc2ccnc3cc(Cl)ccc23)c1 | 12500 | 281 | – | Activity (Plasmodium berghei [2]; route oral): 110%; Activity (Plasmodium berghei [3]): 100%; Activity (Mus musculus): Non-toxic
26 | O=C(CN1CCCCC1)Nc1cc(COC(=O)CCCCCN2CCCCC2)cc(Nc2ccnc3cc(Cl)ccc23)c1 | – | 456 | – | –
27 | O=C(CN1CCCCC1)Nc1cc(COC(=O)CCCCN2CCOCC2)cc(Nc2ccnc3cc(Cl)ccc23)c1 | – | 887 | – | Activity (Plasmodium berghei [2]; route oral): 73%; Activity (Plasmodium berghei [3]): 99.8%; Activity (Mus musculus): Non-toxic
28 | CN(C)CCCNC(=O)c1cc(NC(=O)CN2CCCCC2)cc(Nc2ccnc3cc(Cl)ccc23)c1 | > 32000 | > 177 | 6.74 | –
29 | CN(C)CCNC(=O)c1cc(NC(=O)CN2CCCCC2)cc(Nc2ccnc3cc(Cl)ccc23)c1 | 15000 | 478 | 7.50 | –
30 | O=C(CN1CCCCC1)Nc1cc(COC(=O)CCCCN2CCCCC2)cc(Nc2ccnc3cc(Cl)ccc23)c1 | – | 806 | – | –
31 | O=C(CN1CCCCC1)Nc1cc(CNCCN2CCOCC2)cc(Nc2ccnc3cc(Cl)ccc23)c1 | – | 406 | 8.10 | Activity (Plasmodium berghei [2]): Active; Activity (Plasmodium berghei [3]): 100%; Activity (Mus musculus): Non-toxic
